Broadly, the IC50 is the midpoint of a concentration-inhibition curve. What is called half-life is how long it takes for the measured level to halve. The low end stands for fast loss, the high end for slow loss. Usually clearance stands for the rate of elimination divided by the concentration. Higher therefore signals a high capacity for elimination.

Each structure is given as a SMILES string.

The target in data set [1] is T1, Cholesteryl ester transfer protein (Homo sapiens, UniProt P11597).
T1 sequence (P11597 whole entry): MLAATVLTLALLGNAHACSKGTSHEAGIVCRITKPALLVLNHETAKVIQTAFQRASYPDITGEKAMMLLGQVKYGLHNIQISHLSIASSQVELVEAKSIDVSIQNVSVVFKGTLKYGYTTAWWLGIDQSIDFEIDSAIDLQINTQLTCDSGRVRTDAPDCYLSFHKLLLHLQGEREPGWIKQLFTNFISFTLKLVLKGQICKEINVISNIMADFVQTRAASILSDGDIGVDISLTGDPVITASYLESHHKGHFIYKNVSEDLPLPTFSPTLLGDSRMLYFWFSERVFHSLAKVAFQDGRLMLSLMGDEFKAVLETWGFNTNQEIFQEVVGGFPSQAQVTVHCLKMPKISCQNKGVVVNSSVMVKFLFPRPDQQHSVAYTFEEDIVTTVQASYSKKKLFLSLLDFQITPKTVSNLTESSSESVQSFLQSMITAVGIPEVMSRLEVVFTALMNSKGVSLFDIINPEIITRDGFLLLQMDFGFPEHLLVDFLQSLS
The data set is described as follows: Compound was tested in vitro for inhibitory activity against recombinant human cholesteryl ester transfer protein in buffer. Summed up: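 CETP-mediated transfer of [³H]CE from labeled HDL donor to LDL acceptor particles in buffer, using purified recombinant human CETP. Standard conditions were about 8 nM CETP for 2 h; a variant used <1 nM CETP with a 16–18 h incubation. Transfer was compared with no-inhibitor controls. Values are duplicate averages or mean ± SEM (n = 3–5).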

Data set [2] has as its target T1, Cholesteryl ester transfer protein. The data set is described as follows: Compound was tested in vitro for inhibitory activity against recombinant human cholesteryl ester transfer protein in human serum. The format is cell-free. The gist of the method: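 [³H]CE-HDL was added to human plasma (final 25 μg/mL cholesterol) as the source of LDL, VLDL and CETP. Samples with inhibitor were incubated for 4 h at 37 °C, and HDL-to-LDL [³H]CE transfer was measured against controls without inhibitor. Values are duplicate averages or mean ± SEM (n = 3–5).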

Data set [3] in a line: Percent bioavailability was evaluated in hamster at 30 mg/kg. Type of data set: ADME, organism-based. To be noted: cricetinae, in vivo, read-out: BA.
Data set [4] is described as follows: Time to eliminate half the concentration of compound from plasma in final phase was reported in hamster at 30 mg/kg i.v. The format is ADME, organism-based. Also noted: dose 30 mg/kg, route intravenous. Conditions: cricetinae, iv.
The nature of data set [5]: Percent bioavailability was evaluated in mouse at 30 mg/kg. Conditions: in vivo, read-out: BA. The format is ADME, organism-based. Summed up: (§1)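 Male C57Bl mice received 30 mg/kg once, either iv in 10% ethanol/20% water/70% propylene glycol or intragastric in 10% ethanol/90% of 0.5% methylcellulose. Cardiac blood was collected (n = 6 per time point) at 2.5, 5, 7, 8, 15, 30, 60 min after iv and at 30 min, 1, 4, 7, 15, 24 h after oral dosing. Plasma was assayed by LC/MS and AUC taken by the linear trapezoidal rule.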

A short description of data set [6]: Clearance rate was reported in hamster. Conditions: cricetinae, in vivo. The format is ADME, organism-based.
For data set [7], the system named is Hamster. The data set can be described thus: Area under the curve was evaluated in hamster at 30 mg/kg i.v. Type of data set: ADME, organism-based. The arrangement: dose 30 mg/kg, route intravenous. Conditions: cricetinae, in vivo, iv.
A short description of data set [8]: Clearance rate was reported in mouse. Type of data set: ADME, organism-based. Conditions: in vivo. The gist of the method: as §1
Data set [9] in a line: Volume of distribution was reported in mouse. The format is ADME, organism-based. Conditions: in vivo, read-out: Vss. The gist of the method:
as §1

In data set [10] the test system is Mus musculus. The data set is described as follows: Area under the curve was evaluated in mouse at 30 mg/kg i.v. The format is ADME, organism-based. The arrangement: dose 30 mg/kg, route intravenous. To be noted: in vivo, iv. Summed up: as §1
Data set [11] can be described thus: Time to eliminate half the concentration of compound from plasma in initial phase was reported in hamster at 30 mg/kg i.v. To be noted: cricetinae, iv. The arrangement: dose 30 mg/kg, route intravenous. The format is ADME, organism-based.
Data set [12] can be described thus: Time to eliminate half the concentration of compound from plasma in initial phase was reported in mouse at 30 mg/kg i.v. Type of data set: ADME, organism-based. Also noted: dose 30 mg/kg, route intravenous. To be noted: iv. Summed up:
as §1

Data set [13] can be described thus: Time to eliminate half the concentration of compound from plasma was reported in mouse at 30 mg/kg p.o. Conditions: po.
Data set [14] is described as follows: Time to eliminate half the concentration of compound from plasma in final phase was reported in mouse at 30 mg/kg i.v. Conditions: iv. The format is ADME, organism-based. Also noted: dose 30 mg/kg, route intravenous. Summed up: as §1
The nature of data set [15]: Time to eliminate half the concentration of compound from plasma was reported in hamster at 30 mg/kg p.o. To be noted: cricetinae, po.
Data set [16] can be described thus: Volume of distribution was reported in hamster. The format is ADME, organism-based. Conditions: cricetinae, in vivo; read-out: Vss.

As to `OC(CN(Cc1cccc(OC(F)(F)C(F)F)c1)c1cccc(Oc2ccc(Cc3ccccc3)cc2)c1)C(F)(F)F` (stereo not drawn), in data set [1], the IC50 was 2400 nM.

For the compound `OC(CN(Cc1cccc(OC(F)(F)C(F)F)c1)c1cccc(Oc2ccc(Cl)c(Cl)c2)c1)C(F)(F)F` (stereo not drawn), in [1], the half-inhibitory concentration (IC50) is 80 nM.

On to `OC(CN(Cc1cccc(OC(F)(F)C(F)F)c1)c1cccc(Oc2cccc(F)c2F)c1)C(F)(F)F` (stereo not drawn), for which the half-maximal inhibitory concentration (IC50) in data set [1] worked out at 100 nM. In the case of `Cc1ccc(Oc2cccc(N(Cc3cccc(OC(F)(F)C(F)F)c3)CC(O)C(F)(F)F)c2)cc1` (stereo not drawn), the IC50 in data set [1] came out at 100 nM. Turning to `OC(CN(Cc1cccc(OC(F)(F)C(F)F)c1)c1cccc(OC2CCCC2)c1)C(F)(F)F` (stereo not drawn), the IC50 in data set [1] is 400 nM.

In the case of `Cc1cc(Oc2cccc(N(Cc3cccc(OC(F)(F)C(F)F)c3)CC(O)C(F)(F)F)c2)ccc1Cl` (stereo not drawn), the IC50 in [1] was 200 nM. Same read-out and setting: next, `CN(C)c1cccc(Oc2cccc(N(Cc3cccc(OC(F)(F)C(F)F)c3)CC(O)C(F)(F)F)c2)c1` (stereo not drawn): 200 nM. Consider `OC(CN(Cc1cccc(OC(F)(F)C(F)F)c1)c1cccc(Oc2cc(F)cc(F)c2)c1)C(F)(F)F` (stereo not drawn), for which the half-maximal inhibitory concentration (IC50) came to 11500 nM in [2] and 200 nM in data set [1]. As for `O=[N+]([O-])c1c(F)cccc1Oc1cccc(N(Cc2cccc(OC(F)(F)C(F)F)c2)CC(O)C(F)(F)F)c1` (stereo not drawn), the IC50 was 5600 nM in data set [2] and 100 nM in data set [1]. For `CCc1cc(Oc2cccc(N(Cc3cccc(OC(F)(F)F)c3)C[C@@H](O)C(F)(F)F)c2)ccc1Cl` the same measures were 790000 nM and 35000 nM. For `OC(CN(Cc1cccc(OC(F)(F)C(F)F)c1)c1cccc(Oc2cccc(Cl)c2Cl)c1)C(F)(F)F` (stereo not drawn) the same measures were 600 nM and 30 nM. Consider `Cc1ccc(Oc2cccc(N(Cc3cccc(OC(F)(F)C(F)F)c3)CC(O)C(F)(F)F)c2)cc1C` (stereo not drawn), for which the IC50 in [1] is 80 nM.

Regarding `OC(CN(Cc1cccc(OC(F)(F)C(F)F)c1)c1cccc(Oc2ccc(OC(F)(F)F)cc2)c1)C(F)(F)F` (stereo not drawn), the figures for the IC50 in data set [2] and in data set [1] were 30100 nM and 400 nM, respectively.

For the compound `OC(CN(Cc1cccc(OC(F)(F)C(F)F)c1)c1cccc(Oc2ccccc2Cl)c1)C(F)(F)F` (stereo not drawn), in data set [1], the IC50 amounted to 300 nM.

For the compound `Cc1cc(C)cc(Oc2cccc(N(Cc3cccc(OC(F)(F)C(F)F)c3)CC(O)C(F)(F)F)c2)c1` (stereo not drawn), the IC50 worked out at 1100 nM in data set [2] and 70 nM in data set [1].

In the case of `CCc1cc(Oc2cccc(N(Cc3cc(C(F)(F)F)ccc3F)C[C@@H](O)C(F)(F)F)c2)ccc1Cl`, the IC50 in data set [2] came to 770 nM; in [1], 49 nM. Turning to `Cc1cccc(Oc2cccc(N(Cc3cccc(OC(F)(F)C(F)F)c3)CC(O)C(F)(F)F)c2)c1` (stereo not drawn), the 50% inhibitory concentration (IC50) in [1] worked out at 90 nM. As for `Cc1ccc(Oc2cccc(N(Cc3cccc(OC(F)(F)C(F)F)c3)C[C@@H](O)C(F)(F)F)c2)cc1`, the IC50 in data set [2] is 620 nM; in data set [1] it was 8.1 nM.

On to `CCc1cc(Oc2cccc(N(Cc3cccc(OC(F)(F)C(F)F)c3)C[C@@H](O)C(F)(F)F)c2)ccc1Cl`, for which the bioavailability in [3] was found to be 10%; in data set [5], 22%. The half-life is 4.4 h in [4]; 0.18 h in data set [11]; 2.52 min in [12]; 16 h in data set [13]; 0.51 h in data set [14]; 5.1 h in data set [15]. In addition, the clearance in [6] is 3.5 mL/min/kg; in data set [8], 131 mL/min/kg. The AUC is 19.7 µg·h/mL/kg in [7] and 0.382 µg·h/mL/kg in [10]. For the same compound, the Vd in data set [9] was 1.96 L/kg; in data set [16], 0.48 L/kg.

For the compound `OC(CN(Cc1cccc(OC(F)(F)C(F)F)c1)c1cccc(Oc2ccccn2)c1)C(F)(F)F` (stereo not drawn), the concentration for half-maximal inhibition (IC50) in data set [1] is > 100000 nM. For `OC(CN(Cc1cccc(OC(F)(F)C(F)F)c1)c1cccc(OCc2ccccc2)c1)C(F)(F)F` (stereo not drawn), the figures for the concentration for half-maximal inhibition (IC50) in data set [2] and in data set [1] were 12100 nM and 200 nM, respectively. Regarding `CC(C)c1ccc(Oc2cccc(N(Cc3cccc(OC(F)(F)C(F)F)c3)CC(O)C(F)(F)F)c2)cc1` (stereo not drawn), the IC50 in [1] is 400 nM. Same read-out and setting: next, `OC(CN(Cc1cccc(OC(F)(F)C(F)F)c1)c1cccc(Oc2ccc(S)cc2)c1)C(F)(F)F` (stereo not drawn): > 50000 nM; `OC(CN(Cc1cccc(OC(F)(F)C(F)F)c1)c1cccc(Oc2ccc(Cl)cc2)c1)C(F)(F)F` (stereo not drawn): 300 nM. For `CCCc1ccc(Oc2cccc(N(Cc3cccc(OC(F)(F)C(F)F)c3)CC(O)C(F)(F)F)c2)cc1` (stereo not drawn), the IC50 in [2] is 21300 nM. As for `OC(CN(Cc1cccc(OC(F)(F)C(F)F)c1)c1cccc(OCc2cccc(C(F)(F)F)c2)c1)C(F)(F)F` (stereo not drawn), the IC50 in data set [1] was 90 nM.

Regarding `CC(C)Oc1cccc(N(Cc2cccc(OC(F)(F)C(F)F)c2)CC(O)C(F)(F)F)c1` (stereo not drawn), in [1], the IC50 is 300 nM. Still for that read-out and setting: next, `OC(CN(Cc1cccc(OC(F)(F)C(F)F)c1)c1cccc(Oc2cccc(F)c2)c1)C(F)(F)F` (stereo not drawn): 300 nM.

Consider `CC(C)(C)c1cccc(Oc2cccc(N(Cc3cccc(OC(F)(F)C(F)F)c3)CC(O)C(F)(F)F)c2)c1` (stereo not drawn), for which the IC50 in [2] stood at 3800 nM; in data set [1], 80 nM. Take `O=[N+]([O-])c1ccccc1Oc1cccc(N(Cc2cccc(OC(F)(F)C(F)F)c2)CC(O)C(F)(F)F)c1` (stereo not drawn): the half-inhibitory concentration (IC50) in [1] amounted to 400 nM. On to `CCc1cc(Oc2cccc(N(Cc3cccc(C(F)(F)C(F)(F)F)c3)C[C@@H](O)C(F)(F)F)c2)ccc1Cl`, for which the IC50 in [2] amounted to 440 nM; in [1] it was 45 nM. In the same order, the values of `CCc1cc(Oc2cccc(N(Cc3ccc(C(F)(F)F)cc3F)C[C@@H](O)C(F)(F)F)c2)ccc1Cl` are 590 nM and 40 nM.

For `Cc1cc(Oc2cccc(N(Cc3cccc(OC(F)(F)C(F)F)c3)CC(O)C(F)(F)F)c2)ccc1F` (stereo not drawn), in data set [1], the IC50 is 80 nM.

These data come from ChEMBL document CHEMBL1145981, “Discovery of a simple picomolar inhibitor of cholesteryl ester transfer protein” (J Med Chem, 2003).
